Laboratory results as given in ChEMBL document CHEMBL1156765, “Novel organic proteasome inhibitors identified by virtual and in vitro screening” (J Med Chem, 2010).
Each block holds one compound with its values, some of them ahead of it. The source made the active and inactive calls. No cut-off for these calls is given here.

Tests used:
Oryctolagus cuniculus [1] = organism: Oryctolagus cuniculus; assay: Inhibition of chymotrypsin-like activity of rabbit 20S proteasome at 100 uM at pH 8 after 15 mins
Outline: (§1)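 Rabbit 20S proteasome held with inhibitor for 15 min at pH 8, 37 °C. The matching fluorogenic substrate was then added to read the remaining chymotrypsin-like, post-acid or trypsin-like activity. Results are reported as IC50, or as % inhibition at a single inhibitor concentration of 50 or 100 μM.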

[2] = Inhibition of post-acid activity of rabbit 20S proteasome at pH 8 after 15 mins; parameters: species or system Oryctolagus cuniculus; outline: as §1
[3] = Inhibition of chymotrypsin-like activity of rabbit 20S proteasome at pH 8 after 15 mins; parameters: species or system Oryctolagus cuniculus; outline: as §1
Oryctolagus cuniculus [4] = organism: Oryctolagus cuniculus; assay: Inhibition of post-acid activity of rabbit 20S proteasome at 50 uM at pH 8 after 15 mins; outline: as §1
[5] = Inhibition of trypsin-like activity of rabbit 20S proteasome at pH 8 after 15 mins; parameters: species or system Oryctolagus cuniculus; outline: as §1
Oryctolagus cuniculus [6] = organism: Oryctolagus cuniculus; assay: Inhibition of post-acid activity of rabbit 20S proteasome at 100 uM at pH 8 after 15 mins; outline: as §1
[7] = biological target: T1, Calpain-1 catalytic subunit (Homo sapiens) (UniProt P07384); assay: Inhibition of cytosolic calpain 1 at 50 uM at pH 7.2
T1 sequence (whole entry): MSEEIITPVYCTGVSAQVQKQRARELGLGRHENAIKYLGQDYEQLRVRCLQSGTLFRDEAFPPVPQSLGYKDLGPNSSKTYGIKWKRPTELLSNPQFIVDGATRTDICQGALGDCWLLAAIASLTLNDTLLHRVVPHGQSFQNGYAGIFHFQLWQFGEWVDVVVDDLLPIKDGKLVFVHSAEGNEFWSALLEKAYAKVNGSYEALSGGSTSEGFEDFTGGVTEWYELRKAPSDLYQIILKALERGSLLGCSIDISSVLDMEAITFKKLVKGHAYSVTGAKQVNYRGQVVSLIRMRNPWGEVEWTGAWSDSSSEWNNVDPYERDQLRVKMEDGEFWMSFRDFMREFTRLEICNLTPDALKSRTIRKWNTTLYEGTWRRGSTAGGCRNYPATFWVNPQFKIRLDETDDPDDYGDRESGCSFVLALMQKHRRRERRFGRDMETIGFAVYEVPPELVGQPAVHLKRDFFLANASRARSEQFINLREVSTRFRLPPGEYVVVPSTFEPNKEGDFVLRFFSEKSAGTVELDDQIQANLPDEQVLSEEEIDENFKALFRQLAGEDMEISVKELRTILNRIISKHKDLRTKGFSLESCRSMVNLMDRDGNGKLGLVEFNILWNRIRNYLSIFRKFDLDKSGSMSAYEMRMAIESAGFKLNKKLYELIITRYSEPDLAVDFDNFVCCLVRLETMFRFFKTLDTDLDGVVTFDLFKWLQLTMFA

[8] = biological target: T1, Calpain-1 catalytic subunit (Homo sapiens); assay: Inhibition of cytosolic calpain 1 at 100 uM at pH 7.2
HeLa = assay: Cytotoxicity against human HeLa cells after 48 hrs by XTT assay; assay type: functional, cell-based
HEK293 = assay: Cytotoxicity against human HEK293 cells after 48 hrs by XTT assay; assay type: functional, cell-based; details: HEK293, 48 h
Oryctolagus cuniculus [9] = organism: Oryctolagus cuniculus; assay: Inhibition of trypsin-like activity of rabbit 20S proteasome at 100 uM at pH 8 after 15 mins; outline: as §1
Oryctolagus cuniculus [10] = organism: Oryctolagus cuniculus; assay: Inhibition of chymotrypsin-like activity of rabbit 20S proteasome at 50 uM at pH 8 after 15 mins; outline: as §1
Oryctolagus cuniculus [11] = organism: Oryctolagus cuniculus; assay: Inhibition of trypsin-like activity of rabbit 20S proteasome at 50 uM at pH 8 after 15 mins; outline: as §1

inhibition (Oryctolagus cuniculus [1]): 87% | IC50 ([2]; read-out: IC50): > 25 µM
Compound: CCN(CC)S(=O)(=O)c1ccc(NC(=O)c2ccc(C(C)(C)C)cc2)cc1

IC50 ([5]; read-out: IC50): 25.6 µM | IC50 [3]: Not Active | inhibition (Oryctolagus cuniculus [6]): 45%
Compound: CCc1ccc(-c2cc(C(=O)Nc3ccc(S(=O)(=O)NC(C)=O)cc3)c3ccccc3n2)cc1

IC50 ([5]; read-out: IC50): 4.5 µM | Activity [7]: inactive | Activity [8]: inactive | IC50 ([3]; read-out: IC50): 1.9 µM | IC50 ([2]; read-out: IC50): 10 µM
Compound: C=CCN(CC=C)S(=O)(=O)c1ccc(NC(=O)c2ccc(C(C)(C)C)cc2)cc1
EC50 (HeLa): 12.3 µM | EC50 (HEK293): 9.7 µM

Activity [7]: inactive | Activity [8]: inactive | IC50 ([3]; read-out: IC50): 18.9 µM | IC50 ([2]; read-out: IC50): 8 µM
Compound: CCCN(CCC)S(=O)(=O)c1ccc(NC(=O)c2ccc(C(C)(C)C)cc2)cc1
EC50 (HeLa): 9 µM | EC50 (HEK293): < 5 µM

inhibition (Oryctolagus cuniculus [9]): 13% | IC50 [3]: Not Active | inhibition (Oryctolagus cuniculus [4]): 54%
Compound: Cc1ccccc1C(=O)Nc1ccc(S(=O)(=O)NCc2ccccc2)cc1

IC50 ([3]; read-out: IC50): > 50 µM | inhibition (Oryctolagus cuniculus [6]): 63%
Compound: CC(C)(C)c1ccc(C(=O)Nc2ccc(S(=O)(=O)N3CCCCCC3)cc2)cc1

IC50 [5]: Not Active | IC50 [3]: Not Active | inhibition (Oryctolagus cuniculus [4]): 52%
Compound: CC(C)(C)c1ccc(/C=C/C(=O)N2CCN(c3ccc([N+](=O)[O-])cc3)CC2)cc1

IC50 [3]: Not Active | inhibition (Oryctolagus cuniculus [11]): 45% | inhibition (Oryctolagus cuniculus [6]): 42%
Compound: CCOc1ccc(-c2cc(C(=O)Nc3ccc(S(=O)(=O)NC(C)=O)cc3)c3ccccc3n2)cc1

More lines, now with the values behind:

Compound: Cc1ccc(-c2nnc(Nc3ccccc3)c3ccccc23)cc1S(=O)(=O)NCC1CCCO1 (stereo not drawn)
IC50 [3]: Not Active | inhibition (Oryctolagus cuniculus [4]): 52%

Compound: CCOC(=O)CNS(=O)(=O)c1cc(-c2nnc(Nc3cccc(O)c3)c3ccccc23)ccc1C
inhibition (Oryctolagus cuniculus [9]): 63% | inhibition (Oryctolagus cuniculus [10]): 35% | EC50 (HEK293): 13.9 µM | IC50 ([2]; read-out: IC50): 39 µM

Compound: O=C(Nc1ccc(S(=O)(=O)NCc2ccccc2)cc1)c1cc(-c2cccs2)nc2ccccc12
inhibition (Oryctolagus cuniculus [10]): 70.1% | IC50 [2]: Not Active

Compound: Cc1ccc(-c2nnc(Nc3cccc(O)c3)c3ccccc23)cc1S(=O)(=O)NC(C)(C)CO
IC50 ([5]; read-out: IC50): 67.8 µM | IC50 ([3]; read-out: IC50): 35.4 µM | IC50 ([2]; read-out: IC50): 14.8 µM

Compound: COc1ccc(N2CCN(C(=S)Nc3ccc([N+](=O)[O-])cc3)CC2)cc1
IC50 ([3]; read-out: IC50): 10.8 µM | EC50 (HEK293): 50 µM | IC50 ([2]; read-out: IC50): 9 µM

Compound: COc1ccc(NC(=O)C23CC4CC(C2)CC(C(=O)Nc2ccc(OC)cc2)(C4)C3)cc1
IC50 ([3]; read-out: IC50): 11.7 µM | IC50 ([2]; read-out: IC50): 12.4 µM

Compound: COc1ccc(N2CCN(C(=O)COc3ccc(C(C)(C)C)cc3)CC2)c([N+](=O)[O-])c1
inhibition (Oryctolagus cuniculus [10]): 40% | IC50 [2]: Not Active

Compound: CC(C)(C)c1ccc(OCC(=O)N2CCN(c3ccc([N+](=O)[O-])cc3)CC2)c(Br)c1
IC50 [5]: Not Active | IC50 [3]: Not Active | inhibition (Oryctolagus cuniculus [4]): 49%

Compound: CC(=O)NS(=O)(=O)c1ccc(NC(=O)c2cc(-c3ccc(Cl)s3)nc3ccccc23)cc1
EC50 (HeLa): 100 µM | EC50 (HEK293): 75 µM

Compound: COc1ccc(NC(=O)C23CC4CC(C2)CC(c2ccc(C)cc2)(C4)C3)cc1
IC50 ([3]; read-out: IC50): 26.2 µM | IC50 ([2]; read-out: IC50): 50 µM

Compound: Cc1ccc(-c2nnc(Nc3cccc(O)c3)c3ccccc23)cc1S(=O)(=O)NC(C)(C)C
IC50 ([3]; read-out: IC50): 28.3 µM | inhibition (Oryctolagus cuniculus [11]): 44% | inhibition (Oryctolagus cuniculus [4]): 29% | EC50 (HEK293): 10.4 µM
